Experimental data: article PMC3767132 (Organic & biomolecular chemistry, 2012)
Read-outs that look alike come from different tables or passages of the source. One block for each compound: values may come before it.

Experiments:
HeLa = HeLa proliferation assay, 3H-T uptake; format: cell-based; conditions: Homo sapiens, HeLa, read-out: IC50 3H-T Uptake HeLa
HUVEC [1] = assay: HUVEC proliferation assay using [3H]-thymidine incorporation; format: cell-based, human
HFF = HFF cell-viability assay using calcein-AM; format: cell-based, human; conditions: for IC50: Homo sapiens, HFF, read-out: IC50 Calcein-AM HFF
HUVEC [2] = assay: HUVEC cell-viability assay using calcein-AM; format: cell-based, human; conditions: Homo sapiens, HUVEC, read-out: IC50 Calcein-AM HUVEC
sirtuin 1 (SIRT1) = conditions: read-out: IC50 SIRT1; cited from earlier work
Jurkat-T = assay: Jurkat T proliferation assay, 3H-T uptake; format: cell-based; conditions: Homo sapiens, Jurkat, read-out: IC50 3H-T Uptake Jurkat-T
MetAP = assay: Immunoblot of Met-14-3-3γ; format: cell-based, human; conditions: for Immunoblot Met-14-3-3γ: compound treated HUVEC lysates, 24 h, signal relative to DMSO = 1.0
Outline: (§1)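 HUVEC were exposed to test compound for 24 h, typically at 5 μM (some up to 10 μM), with DMSO as negative control. Lysates were immunoblotted for Met-14-3-3γ, 14-3-3γ, Ac-p53 and total p53. Band densities were taken as Met-14-3-3γ/14-3-3γ and Ac-p53/p53 per lane, relative to DMSO = 1.0. Ac-p53 was scored −(<2.0), +(2.0–7.0), ++(7.1–11.6), +++(>11.6).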

SIRT1 = assay: Immunoblot of Ac-p53; format: cell-based, human; conditions: for Immunoblot Ac-p53: compound treated HUVEC lysates, 24 h, signal relative to DMSO = 1.0
Outline: as §1

hMetAP2 = hMetAP2 (Homo sapiens, UniProt P50579); assay: human MetAP2 enzyme assay; format: biochemical
hMetAP2, sequence (P50579 whole entry): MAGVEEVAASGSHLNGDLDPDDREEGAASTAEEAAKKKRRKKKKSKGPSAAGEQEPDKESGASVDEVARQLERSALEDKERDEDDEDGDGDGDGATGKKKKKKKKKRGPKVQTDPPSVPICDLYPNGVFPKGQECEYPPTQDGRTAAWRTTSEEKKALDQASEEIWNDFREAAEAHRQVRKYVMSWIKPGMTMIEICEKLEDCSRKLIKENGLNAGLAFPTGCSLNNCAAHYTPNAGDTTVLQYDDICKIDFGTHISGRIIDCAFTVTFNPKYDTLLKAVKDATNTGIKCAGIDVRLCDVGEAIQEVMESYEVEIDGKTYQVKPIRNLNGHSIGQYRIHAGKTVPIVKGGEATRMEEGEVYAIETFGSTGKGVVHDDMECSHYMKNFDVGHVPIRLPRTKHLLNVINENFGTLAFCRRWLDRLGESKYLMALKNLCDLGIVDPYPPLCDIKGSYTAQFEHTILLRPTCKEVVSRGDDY

[3] = Metal complexation by UV-vis spectra in MetAP assay buffer; format: physicochemical; conditions: 10 μM in MetAP assay buffer
Outline: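 UV–vis absorption spectra recorded for the test compound at 10 μM in MetAP assay buffer, without and with metal ions. Metals were added as MnCl2 or CoCl2 at 10 μM, a buffer and metal level chosen to emulate the enzyme assay. Complexation was read as shifts in λmax and changes in band intensity.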

HUVEC [4] = assay: Cytotoxicity seen on treatment of HUVEC for immunoblotting; format: cell-based, human; conditions: 0.5 μM for 24 h
hMetAP1 = hMetAP1 (Homo sapiens, UniProt P53582); assay: human MetAP1 enzyme assay; format: biochemical; conditions: for IC50: 10 μM Co2+; for b = bottom value in the dose-response curve, hMetAP1: noted only when above 15%
HUVEC [5] = assay: DCF-DA assay of ROS levels in HUVEC; format: cell-based, human; conditions: HUVEC treated with 10 μM, data not shown
[6] = Homo sapiens, HUVEC, read-out: IC50 HUVEC, proliferation, 3H-T uptake
[7] = Homo sapiens, HUVEC, read-out: IC50 HUVEC
[8] = read-out: IC50 hMetAP2, enzyme assay, 10 μM Mn2+
[9] = read-out: IC50 hMetAP1, enzyme assay
[10] = up to 10 μM, HUVEC, data not shown

SMILES: O=[N+]([O-])c1ccc(O)c2ncccc12 [Entry 5, Nitroxoline, reference compound]
- IC50 (HeLa): 3.97 ± 0.9 µM
- IC50 (HUVEC [1]; [6]): 1.9 ± 0.3 µM
- b = bottom value of the curve, Calcein-AM HFF (HFF): 21%
- IC50 (HFF): 3.69 ± 1 µM
- IC50 (HUVEC [2]): 5.13 ± 1.2 µM
- IC50 (sirtuin 1 (SIRT1)): 20.2 µM
- IC50 (Jurkat-T): 1.58 ± 0.3 µM
- Immunoblot Met-14-3-3γ (MetAP): + (+, ≥1.5)
- Immunoblot Ac-p53 (SIRT1): ++ (++, 7.1–11.6)
- inhibition at 10 µM (hMetAP2; read-out: inhibition of MetAP2 activity in HTS): > 90%

SMILES: O=C(Nc1cc(Cl)cc(Cl)c1)Oc1ccc(Cl)c2cccnc12 [Entry 24, 5-Chloroquinolin-8-yl 3,5-dichlorophenylcarbamate]
- complexation with Mn2+ and Co2+ ions (UV-vis) [3]: lack of complexation
- IC50 (HUVEC [1]; [6]): 0.324 ± 0.06 µM
- b = bottom value of the curve, Calcein-AM HFF (HFF): 17%
- IC50 (HFF): 2.69 ± 0.5 µM
- IC50 (HUVEC [2]): 0.746 ± 0.19 µM
- cytotoxicity in HUVEC (HUVEC [4]): not enough cells were left
- IC50 (hMetAP2): 0.024 ± 0.007 µM
- IC50 (hMetAP1; IC50 hMetAP1, enzyme assay): > 15 µM

SMILES: O=Nc1ccc(O)c2ncccc12 [Entry 33, 5-nitrosoquinolin-8-ol]
- affinity for Mn2+ (UV-vis) [3]: very little affinity
- IC50 (HeLa): 0.64 ± 0.2 µM
- IC50 (HUVEC [1]; [7]): 0.364 ± 0.2 µM
- b = bottom value of the curve, Calcein-AM HFF (HFF): 17%
- IC50 (HFF): 9.08 ± 1.2 µM
- IC50 (HUVEC [2]): 3.72 ± 0.8 µM
- ROS levels (DCF-DA) (HUVEC [5]): failed to observe any significant increase
- IC50 (Jurkat-T): 0.36 ± 0.07 µM
- Immunoblot Met-14-3-3γ (MetAP): − (−, >1.5)
- Immunoblot Ac-p53 (SIRT1): + (+, 2.0–7.0)
- IC50 (hMetAP2): > 50 µM
- IC50 (hMetAP1; IC50 hMetAP1, enzyme assay): > 15 µM

SMILES: O=C(Nc1ccc(O)c2ncccc12)c1ccccc1 [Entry 40]
- complexation with Mn2+ and Co2+ ions (UV-vis) [3]: signs of complex formation
- IC50 (HUVEC [1]; read-out: IC50 HUVEC, proliferation, 3H-T uptake): 0.789 ± 0.11 µM
- Immunoblot Met-14-3-3γ (MetAP): + (+, ≥1.5)
- Immunoblot Ac-p53 (SIRT1): +++ (+++, >11.6)
- IC50 (hMetAP2; [8]): > 40 µM
- IC50 (hMetAP1; [9]): 6.45 µM

SMILES: CN(C)S(=O)(=O)Oc1ccc([N+](=O)[O-])c2cccnc12 [Entry 48, 5-nitroquinolin-8-yl dimethylsulfamate]
- complexation with Mn2+ and Co2+ ions (UV-vis) [3]: does form chelates
- IC50 (HeLa): 2.41 ± 0.8 µM
- IC50 (HUVEC [1]; [7]): 0.77 ± 0.1 µM
- b = bottom value of the curve, Calcein-AM HFF (HFF): 23%
- IC50 (HFF): 2.26 ± 0.3 µM
- IC50 (HUVEC [2]): 4.21 ± 1.4 µM
- IC50 (Jurkat-T): 1.73 ± 0.2 µM
- Immunoblot Met-14-3-3γ (MetAP): + (+, ≥1.5)
- concentration of maximal sirtuin inhibition (biphasic mode) (SIRT1; HUVEC immunoblot, Ac-p53): around 2 μM
- Immunoblot Ac-p53 (SIRT1): +++ (+++, >11.6)
- IC50 (hMetAP2; [8]): 0.057 ± 0.015 µM
- IC50 (hMetAP1; [9]): > 15 µM

SMILES: Cc1ccc(S(=O)(=O)Nc2ccc(N=O)c3cccnc23)cc1 [Entry 54, 4-methyl-N-(5-nitrosoquinolin-8-yl)benzene-sulfonamide]
- complexation with Mn2+ and Co2+ ions (UV-vis) [3]: formation of chelates
- IC50 (HeLa): 0.59 ± 0.1 µM
- IC50 (HUVEC [1]; [7]): 0.204 ± 0.02 µM
- b = bottom value of the curve, Calcein-AM HFF (HFF): 22%
- IC50 (HFF): 0.782 ± 0.13 µM
- IC50 (HUVEC [2]): 1.32 ± 0.2 µM
- IC50 (Jurkat-T): 0.45 ± 0.05 µM
- Immunoblot Met-14-3-3γ (MetAP): + (+, ≥1.5)
- Immunoblot Ac-p53 (SIRT1): − (−, <2.0)
- IC50 (hMetAP2): > 15 µM
- IC50 (hMetAP1; IC50 hMetAP1, enzyme assay): 10.5 ± 0.9 µM
- b = bottom value in the dose-response curve, hMetAP1 (hMetAP1): 18%

- IC50 (HeLa): 1.03 ± 0.2 µM
- IC50 (Jurkat-T): 0.82 ± 0.15 µM
- IC50 (hMetAP2): > 15 µM
- IC50 (hMetAP1; IC50 hMetAP1, enzyme assay): 21 µM
- b = bottom value in the dose-response curve, hMetAP1 (hMetAP1): 19%
SMILES: Cc1ccc(S(=O)(=O)Nc2ccc([N+](=O)[O-])c3cccnc23)cc1 [Entry 55, 4-methyl-N-(5-nitroquinolin-8-yl)benzene-sulfonamide]
- IC50 (HUVEC [1]; [7]): 0.305 ± 0.07 µM
- b = bottom value of the curve, Calcein-AM HFF (HFF): 21%
- IC50 (HFF): 0.783 ± 0.11 µM
- IC50 (HUVEC [2]): 1.46 ± 0.21 µM
- Immunoblot Met-14-3-3γ (MetAP): − (−, >1.5)
- effect on the levels of Met-14-3-3γ (MetAP; [10]): no effect
- Immunoblot Ac-p53 (SIRT1): − (−, <2.0)
- effect on the levels of Ac-p53 (SIRT1; [10]): no effect
